# In the RNAGym collection of RNA variant scans (doi:10.1038/s41586-018-0170-7):
# B1: tRNA (parent)
# chain: GUUCCGUUGGCGUAAUGGUAACGCGUCUCCCUCCUAAGGAGAAGACUGCGGGUUCGAGUCCCGUACGGAACG
# Variants of: B1
# Test: yeast fitness, log relative to wild type (ln ratio); higher = fitter; tRNA-Arg(CCU), competitive growth, 37 C, 1 M NaCl
# Procedure, shortened: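 Fitness is the natural log of each genotype's generations divided by the wild type's. Generations were derived as OD-scaled log2 output/input frequency from 125 bp paired-end Illumina counts, weighting replicates by inverse variance. Pools of the tRNA-Arg(CCU) variant library, on a HIS3 centromeric plasmid in BY4742 lacking the chromosomal gene, grew ~6.5 generations (~26.5 h) in SC-HIS 1M NaCl at 37 °C after 4 generations in SC-HIS at 30 °C.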
row,Variant,yeast fitness (ln)
1,AGUCCGUUGGCGUAAUGGUAACGCGUUUCCCUCCUAAGGAGACGACUGCGGGUUCGAGUCCCGUAAGGAGCG [G1A U2G C27U A43C C66A A70G],-0.255
2,GUUCCGUUGGCGUAAUGGUAACGCGUUUCCCUCCUAAGGAGACGAUUGCGGGUUCGAGUCCCGUACGGGGUG [C27U A43C C46U A69G A70G C71U],-0.0917
3,GCUCCGUUGGCGUAAUGGUAACGCGUUUCCCUCCUAAGGAGACGAUUGCGGGUUCGAGUCCCGUAUGGAACG [U2C C27U A43C C46U C66U],-0.0652
4,GUUCCUUUGGCGUAAUGGUAACGCGUUUCCCUCCUAAGGAGACGACUGCGGGUUCGAGUCCCGUAUGGAUCG [G6U C27U A43C C66U A70U],-0.259
5,AUUCCAUUGGCGUAAUGGUAACGCGUUUCCCUCCUAAGGAGACGACUGCGGGUUCGAGUCCCGUAUGGGUUG [G1A G6A C27U A43C C66U A69G A70U C71U],-0.628
6,AUUCCUUUGGCGUAAUGGUAACGCGUUUCCCUCCUAAGGAGAAGACUGCGGGUUCGAGUCCCGUACGGAUUG [G1A G6U C27U A70U C71U],-0.335
7,GCUCCUUUGGCGUAAUGGUAACGCGUCUCCCUCCUAAGGAGACGAUUGCGGGUUCGAGUCCCGUAUGGAACG [U2C G6U A43C C46U C66U],-0.158
8,AUUCCUUUGGCGUAAUGGUAACGCGUUUCCCUCCUAAGGAGAAGAUUGCGGGUUCGAGUCCCGUAUGGAUCG [G1A G6U C27U C46U C66U A70U],-0.29
9,GUUCCUUUGGCGUAAUGGUAACGCGUUUCCCUCCUAAGGAGAAGAUUGCGGGUUCGAGUCCCGUAUGGGGUG [G6U C27U C46U C66U A69G A70G C71U],-0.321
10,AGUCCUUUGGCGUAAUGGUAACGCGUCUCCCUCCUAAGGAGAAGACUGCGGGUUCGAGUCCCGUAUGGAUCG [G1A U2G G6U C66U A70U],-0.211
11,GCUCCGUUGGCGUAAUGGUAACGCGUCUCCCUCCUAAGGAGAAGACUGCGGGUUCGAGUCCCGUAUGGAGCG [U2C C66U A70G],-0.00448
12,GUUCCUUUGGCGUAAUGGUAACGCGUUUCCCUCCUAAGGAGACGACUGCGGGUUCGAGUCCCGUAAGGAACG [G6U C27U A43C C66A],-0.0198
13,GUUCCUUUGGCGUAAUGGUAACGCGUCUCCCUCCUAAGGAGAAGACUGCGGGUUCGAGUCCCGUAUGGAGCG [G6U C66U A70G],-0.383
14,GUUCCUUUGGCGUAAUGGUAACGCGUUUCCCUCCUAAGGAGACGAUUGCGGGUUCGAGUCCCGUAAGGAACG [G6U C27U A43C C46U C66A],-0.0176
15,ACUCCGUUGGCGUAAUGGUAACGCGUUUCCCUCCUAAGGAGAAGACUGCGGGUUCGAGUCCCGUAUGGGGCG [G1A U2C C27U C66U A69G A70G],-0.313
16,GUUCCGUUGGCGUAAUGGUAACGCGUCUCCCUCCUAAGGAGACGACUGCGGGUUCGAGUCCCGUACGGGACG [A43C A69G],-0.0224
17,AGUCCAUUGGCGUAAUGGUAACGCGUUUCCCUCCUAAGGAGAAGAUUGCGGGUUCGAGUCCCGUACGGGGUG [G1A U2G G6A C27U C46U A69G A70G C71U],-0.332
18,AUUCCUUUGGCGUAAUGGUAACGCGUUUCCCUCCUAAGGAGACGAUUGCGGGUUCGAGUCCCGUAAGGAUUG [G1A G6U C27U A43C C46U C66A A70U C71U],-0.325
19,GUUCCAUUGGCGUAAUGGUAACGCGUUUCCCUCCUAAGGAGAAGACUGCGGGUUCGAGUCCCGUAUGGGGCG [G6A C27U C66U A69G A70G],-0.368

row,Variant,yeast fitness (ln)
1,AUUCCAUUGGCGUAAUGGUAACGCGUCUCCCUCCUAAGGAGAAGACUGCGGGUUCGAGUCCCGUACGGAAUG [G1A G6A C71U],-0.363
2,GGUCCUUUGGCGUAAUGGUAACGCGUUUCCCUCCUAAGGAGAAGACUGCGGGUUCGAGUCCCGUAAGGAGCG [U2G G6U C27U C66A A70G],-0.243
3,GGUCCGUUGGCGUAAUGGUAACGCGUCUCCCUCCUAAGGAGAAGACUGCGGGUUCGAGUCCCGUAUGGAGUG [U2G C66U A70G C71U],-0.121
4,GGUCCGUUGGCGUAAUGGUAACGCGUCUCCCUCCUAAGGAGACGAUUGCGGGUUCGAGUCCCGUACGGGGCG [U2G A43C C46U A69G A70G],-0.174
5,AUUCCUUUGGCGUAAUGGUAACGCGUCUCCCUCCUAAGGAGAAGAUUGCGGGUUCGAGUCCCGUACGGAUCG [G1A G6U C46U A70U],-0.14
6,GCUCCAUUGGCGUAAUGGUAACGCGUCUCCCUCCUAAGGAGAAGACUGCGGGUUCGAGUCCCGUAAGGGGUG [U2C G6A C66A A69G A70G C71U],-0.139
7,AUUCCAUUGGCGUAAUGGUAACGCGUUUCCCUCCUAAGGAGAAGAUUGCGGGUUCGAGUCCCGUAAGGAGUG [G1A G6A C27U C46U C66A A70G C71U],-0.269
8,GGUCCGUUGGCGUAAUGGUAACGCGUCUCCCUCCUAAGGAGAAGAUUGCGGGUUCGAGUCCCGUACGGGGUG [U2G C46U A69G A70G C71U],-0.184
9,AGUCCAUUGGCGUAAUGGUAACGCGUCUCCCUCCUAAGGAGACGACUGCGGGUUCGAGUCCCGUACGGAUCG [G1A U2G G6A A43C A70U],-0.216
10,GGUCCGUUGGCGUAAUGGUAACGCGUCUCCCUCCUAAGGAGACGACUGCGGGUUCGAGUCCCGUAAGGGUCG [U2G A43C C66A A69G A70U],-0.231
11,AUUCCGUUGGCGUAAUGGUAACGCGUCUCCCUCCUAAGGAGAAGAUUGCGGGUUCGAGUCCCGUACGGAGCG [G1A C46U A70G],-0.226
12,AUUCCAUUGGCGUAAUGGUAACGCGUCUCCCUCCUAAGGAGACGACUGCGGGUUCGAGUCCCGUACGGGGUG [G1A G6A A43C A69G A70G C71U],-0.248
13,GGUCCGUUGGCGUAAUGGUAACGCGUUUCCCUCCUAAGGAGAAGAUUGCGGGUUCGAGUCCCGUACGGAAUG [U2G C27U C46U C71U],-0.099
14,AUUCCUUUGGCGUAAUGGUAACGCGUUUCCCUCCUAAGGAGAAGACUGCGGGUUCGAGUCCCGUAUGGGGUG [G1A G6U C27U C66U A69G A70G C71U],-0.386
15,AUUCCUUUGGCGUAAUGGUAACGCGUUUCCCUCCUAAGGAGACGACUGCGGGUUCGAGUCCCGUAAGGAUUG [G1A G6U C27U A43C C66A A70U C71U],-0.608
16,GUUCCUUUGGCGUAAUGGUAACGCGUCUCCCUCCUAAGGAGAAGACUGCGGGUUCGAGUCCCGUAUGGGUCG [G6U C66U A69G A70U],-0.261
17,GCUCCGUUGGCGUAAUGGUAACGCGUCUCCCUCCUAAGGAGACGAUUGCGGGUUCGAGUCCCGUAAGGGUUG [U2C A43C C46U C66A A69G A70U C71U],-0.374
18,GGUCCUUUGGCGUAAUGGUAACGCGUUUCCCUCCUAAGGAGAAGACUGCGGGUUCGAGUCCCGUACGGGAUG [U2G G6U C27U A69G C71U],-0.286
